Test results taken from PubChem BioAssay.
Calls of active or inactive are those of the source.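 Rule for the calls, unless noted: active = fluorescence slope higher than the sample average by over 3 SD (cut at about -0.22 in these data, passing the limit was not always enough); inactive = the rest.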

Legend:
[1] = inhibitors of TNFa-induced NFkB p65 translocation, primary screen, imaging, HUVEC, MLSMR starter and 10KST1 sets (AID 438;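 active = inhibition above 20% together with a positive visual image hit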;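 note: compound added about 3h40 before a 20 min TNFalpha stimulation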;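 for inhibition: signal is the nuclear over cytoplasmic p65 intensity ratio per well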); details: HUVEC TNFa-induced p65 nuclear translocation; cell count: measured here: nuclei count (cytotoxicity indicator), at 2.08 µM; inhibition: at 2 µM, stronger effect = higher value, 0% TNFa-plus-vehicle, 100% no-TNFa wells
[2] = inhibitors of E-selectin induction by TNFa, primary screen, imaging, HUVEC, immunofluorescence, MLSMR starter and 10KST1 sets (AID 487;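 active = visually confirmed hit in the image check and inhibition above 20%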;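 for inhibition: signal is fraction of cell area covered by stained E-selectin grains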;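 for nuclei count: 100% = median nuclei count of all wells on the same plate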); details: HUVEC TNFalpha-induced E-selectin immunofluorescence imaging, at 2 µM; inhibition: stronger effect = higher value; nuclei count: measured here: cell number, toxicity
[3] = DUSP6 inhibitors restoring Erk phosphorylation by chemical complementation, primary imaging in DUSP6-transfected HeLa (AID 609;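 active = compounds giving at least 50% inhibition in the cell-based MKP-3 phosphatase rescue imaging test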;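 for inhibition: phospho-Erk level distribution per well compared with pooled transfected vehicle control wells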); details: HeLa MKP-3 transfected, phospho-Erk imaging KS statistic, at 10 µM, cells stimulated with TPA for 15 min
[4] = target: Dual specificity protein phosphatase 6 (Homo sapiens) (UniProt Q16828); experiment: as above; details: HeLa MKP-3 transfected, phospho-Erk imaging KS statistic; at 10 µM; stronger effect = higher value; cells stimulated with TPA for 15 min
[5] = target: Voltage-gated potassium channel subunit beta-2 (Rattus norvegicus) (UniProt P62483); experiment: KvBeta enzyme negative modulators, primary screen, biochemical, NADPH fluorescence (AID 622); details: recombinant KvBeta, 4-cyanobenzaldehyde reduction, at 10 µM, stronger effect = higher value;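 note: slope of raw intensity against log time taken from 70 to 1610 s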
[6] = target: Voltage-gated potassium channel subunit beta-2 (Rattus norvegicus) (UniProt P62483); experiment: KvBeta positive modulators, primary screen, biochemical, NADPH fluorescence (AID 623;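 active = NADPH fluorescence slope more negative than the mean of all samples by about 3 SD, 99.7% confidence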;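 note: fluorescence intensity change per second fitted from 20 to 320 s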); details: Recombinant KvBeta, NADPH fluorescence decrease slope, 10 min; at 10 µM; stronger effect = lower value
[7] = target: Alpha-2C adrenergic receptor (Homo sapiens) (UniProt P18825); experiment: modulators of alpha2C/GIRK thallium flux, primary screen, cell-based, HEK293 alpha2C/GIRK1/2 (AID 624;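 active = fluorescence slope after compound addition differing from the mean of all screened samples at 99.7% confidence, in either direction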;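 note: slope of fluorescence ratio to pre-addition baseline per second over 15 to 24 s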); details: thallium flux BTC fluorescence, at 10 µM, actives lie on both sides
[8] = inhibitors of larval lipid processing in zebrafish, primary screen, whole organism, PED6 fluorescence, gall bladder and intestine (AID 686;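 active = a full or partial loss of lipid-probe fluorescence in the fish gall bladder, intestine or both, judged by eye; inactive = no fluorescence loss, or compound toxic to the fish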;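 note: larvae 5 to 7 days old with five fish per well; signal comes from phospholipase A2 cleavage of quenched PED6 carried via bile; overnight exposure to compound and PED6 before scoring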); details: Zebrafish larvae PED6 lipid processing, fluorescence scoring; screened at 20 µM (by protocol)
Method in brief: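 system = live zebrafish larvae aged 5-7 days, whole organism | probe or stimulus = ingested quenched lipid PED6 at 100 nM | doses = 20 µM single dose | timing = overnight exposure | detection = fluorescence microscopy with visual scoring of gall bladder and intestine | read-out = visual per-well fluorescence inhibition score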

[9] = inhibitors of Chlamydomonas gravitaxis, primary screen, whole organism, Chlamydomonas reinhardtii, WT vs cilia-less mutant, absorbance, 96-well (AID 463189;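 active = inhibition at or above 50% relative to wild type and mutant plate controls; inactive = inhibition below 50%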;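 note: 0% = wild type cc124 cells in DMSO and 100% = ciliumless bld1 mutant cells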); details: OD600 absorbance, 2 days, at 10 µM, stronger effect = higher value
[10] = measured here: cell density z-score
[11] = measured here: nuclear c-Myc green intensity z-score
[12] = measured here: nuclear pErk red intensity z-score, stronger effect = higher value

Chain of Voltage-gated potassium channel subunit beta-2 (Rattus norvegicus) (P62483 whole entry, looked up): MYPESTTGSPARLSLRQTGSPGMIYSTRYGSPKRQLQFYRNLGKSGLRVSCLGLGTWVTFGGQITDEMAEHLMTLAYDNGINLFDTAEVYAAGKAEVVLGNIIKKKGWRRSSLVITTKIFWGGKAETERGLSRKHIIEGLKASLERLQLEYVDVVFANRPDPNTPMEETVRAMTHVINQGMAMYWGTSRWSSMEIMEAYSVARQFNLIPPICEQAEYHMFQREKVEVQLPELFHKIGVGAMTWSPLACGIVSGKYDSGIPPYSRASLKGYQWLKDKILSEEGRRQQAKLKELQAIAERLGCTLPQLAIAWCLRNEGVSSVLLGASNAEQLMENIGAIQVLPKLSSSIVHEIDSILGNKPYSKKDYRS
Chain of Alpha-2C adrenergic receptor (Homo sapiens) (P18825 whole entry, looked up): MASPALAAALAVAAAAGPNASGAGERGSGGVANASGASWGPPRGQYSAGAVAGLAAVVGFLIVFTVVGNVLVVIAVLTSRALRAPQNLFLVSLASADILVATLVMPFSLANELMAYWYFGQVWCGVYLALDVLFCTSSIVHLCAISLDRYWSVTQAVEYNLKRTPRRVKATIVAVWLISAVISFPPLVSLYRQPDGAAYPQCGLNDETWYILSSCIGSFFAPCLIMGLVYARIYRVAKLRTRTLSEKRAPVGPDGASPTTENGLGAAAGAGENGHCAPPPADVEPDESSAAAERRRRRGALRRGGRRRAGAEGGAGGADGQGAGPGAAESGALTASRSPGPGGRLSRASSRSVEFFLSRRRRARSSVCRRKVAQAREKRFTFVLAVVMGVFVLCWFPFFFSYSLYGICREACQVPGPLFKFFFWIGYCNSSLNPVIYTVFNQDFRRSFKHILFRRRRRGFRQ
Chain of Dual specificity protein phosphatase 6 (Homo sapiens) (Q16828 whole entry, looked up): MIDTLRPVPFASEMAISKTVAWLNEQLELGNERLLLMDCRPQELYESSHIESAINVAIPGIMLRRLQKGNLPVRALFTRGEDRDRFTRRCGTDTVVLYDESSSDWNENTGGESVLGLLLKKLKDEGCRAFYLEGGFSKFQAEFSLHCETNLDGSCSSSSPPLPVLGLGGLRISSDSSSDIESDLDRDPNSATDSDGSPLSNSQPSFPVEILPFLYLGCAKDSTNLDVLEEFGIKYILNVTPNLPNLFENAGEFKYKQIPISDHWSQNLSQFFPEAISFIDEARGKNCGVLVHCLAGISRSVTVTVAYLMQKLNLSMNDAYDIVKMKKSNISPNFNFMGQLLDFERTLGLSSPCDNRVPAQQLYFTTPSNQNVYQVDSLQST

| Structure (SMILES) | cell count [1] | inhibition [1] | inhibition [2] | nuclei count [2] | z-score [3, 10] | z-score [3, 11] | z-score [3, 12] | inhibition [4] | fluorescence slope [5] | NADPH fluorescence slope [6] | slope [7] | outcome [8] | inhibition [9] |
| --- | --- | --- | --- | --- | --- | --- | --- | --- | --- | --- | --- | --- | --- |
| CCCCCCSC1=C(C#N)C(c2ccccc2)CC(=O)N1 (stereo not drawn) | 469 | 0.6% (inactive) | -6.9% (inactive) | 74.3% | 0.751 | 0.0915 | -1.53 | 18.9% (inactive) | -0.513 (inactive) | -6.1e-05 (inactive) | 0.00499 (inactive) | inactive | 24.3% (inactive) |
| Oc1ccc2ccccc2c1/C=N/n1cnnc1 | 538 | -5.9% (inactive) | -57.1% (inactive) | 217% | 0.969 | 0.692 | -0.685 | -2.91% (inactive) | -0.356 (inactive) | -1.6e-05 (inactive) | 0.00487 (inactive) | inactive | -4.69% (inactive) |
| COc1ccc(OC)c(NC(=O)CSC2=C(C#N)C(c3ccco3)C3=C(CCCC3=O)N2)c1 (stereo not drawn) | 356 | -6.8% (inactive) | -37.1% (inactive) | 141% | -0.66 | -0.0626 | 0.62 | -6.59% (inactive) | -0.404 (inactive) | -0.000112 (inactive) | 0.00599 (inactive) | inactive | 20.2% (inactive) |
| N#CC1=C(N)N2C(=C(C#N)C1c1ccccc1)Sc1ccccc12 (stereo not drawn) | 653 | -14.8% (inactive) | 9.7% (inactive) | 116% | 1.49 | -0.461 | -0.35 | 17.7% (inactive) | -0.452 (inactive) | -9.4e-06 (inactive) | 0.0107 (inactive) | inactive | 44.9% (inactive) |
| O=C(c1cccs1)N1CCC(N2CCN(c3ccccc3)CC2)CC1 | 390 | -7.3% (inactive) | -50.1% (inactive) | 119% | 0.783 | 0.365 | -0.94 | 11.3% (inactive) | -0.378 (inactive) | -1.9e-05 (inactive) | 0.00799 (inactive) | inactive | 43.7% (inactive) |
| COCCCNC(=O)C(C#N)c1nc2ccccc2nc1N1CCN(Cc2ccccc2)CC1 (stereo not drawn) | 630 | -5.8% (inactive) | -33.3% (inactive) | 156% | -0.882 | -0.494 | -0.556 | -8.27% (inactive) | -0.472 (inactive) | -0.00034 (inactive) | 0.00118 (inactive) | inactive | 33.7% (inactive) |
| CCCSc1nnc2n(-c3ccccc3OC)c(=O)c3c4c(sc3n12)CCC4 | 523 | -14.8% (inactive) | -63.5% (inactive) | 171% | 1.08 | -1.06 | -0.347 | 7.73% (inactive) | -0.358 (inactive) | -3.5e-05 (inactive) | 0.00552 (inactive) | inactive | 11.2% (inactive) |
| COc1cccc(COc2nc3c(c(=O)n(C)c(=O)n3C)n2C)c1 | 456 | -4.5% (inactive) | -99.3% (inactive) | 164% | -0.352 | 0.147 | -0.806 | -7.28% (inactive) | -0.325 (inactive) | -1.3e-06 (inactive) | 0.00578 (inactive) | inactive | 5.71% (inactive) |
| O=C1c2ccccc2C(=O)N1CCN1CCc2ccccc21 | 404 | -3.1% (inactive) | -131% (inactive) | 166% | 0.756 | -0.637 | -0.565 | 13.2% (inactive) | -0.394 (inactive) | -5.6e-05 (inactive) | 0.00539 (inactive) | inactive | -3.59% (inactive) |
| CNc1nc(C)c(C#N)cc1C(C)=O | 481 | -11.7% (inactive) | 8.2% (inactive) | 166% | 0.906 | -0.478 | -0.65 | 5.65% (inactive) | -0.513 (inactive) | -9.4e-05 (inactive) | 0.00563 (inactive) | inactive | 26.6% (inactive) |
| Cc1ccc(OCC(=O)N2CCC(N3CCCCCC3)CC2)cc1 | 387 | -12% (inactive) | -349% (inactive) | 176% | -0.193 | 0.541 | -0.692 | 9.39% (inactive) | -0.391 (inactive) | -2.1e-05 (inactive) | 0.00447 (inactive) | inactive | 4.12% (inactive) |
| CCN(CC)CCCN1C(=O)C(O)=C(C(=O)c2ccc(C)o2)C1c1ccc(C)o1 (stereo not drawn) | 581 | -17.5% (inactive) | -104% (inactive) | 153% | 0.106 | 0.341 | 0.337 | -2.47% (inactive) | -0.485 (inactive) | -5.2e-05 (inactive) | 0.00555 (inactive) | inactive | 4.2% (inactive) |
| O=C(NCCN1CCOCC1)c1cc2n(n1)C(C(F)(F)F)CC(c1ccc(F)cc1)N2 (stereo not drawn) | 341 | -2.3% (inactive) | -22.1% (inactive) | 104% | -1.73 | 1.46 | -0.339 | 7.48% (inactive) | -0.529 (inactive) | -9.5e-05 (inactive) | 0.00574 (inactive) | inactive | -15.3% (inactive) |
| CC(C)OC(=O)C(C#N)c1nc2ccccc2nc1N1CCN(Cc2ccc3c(c2)OCO3)CC1 (stereo not drawn) | 351 | -4.7% (inactive) | -35.2% (inactive) | 129% | -0.0424 | 0.237 | -0.926 | 3.5% (inactive) | -0.459 (inactive) | -0.000113 (inactive) | 0.00323 (inactive) | inactive | 17% (inactive) |
| CCCCCSc1nc(O)cc(=O)[nH]1 | 366 | -1.9% (inactive) | -61.7% (inactive) | 116% | -1.75 | 1.21 | 0.475 | -0.624% (inactive) | -0.395 (inactive) | 1.3e-05 (inactive) | 0.00579 (inactive) | inactive | -10.7% (inactive) |
| CNS(=O)(=O)c1cccc2nsnc12 | 592 | -20.7% (inactive) | -98.5% (inactive) | 141% | -1.23 | 0.529 | 1.87 | -15% (inactive) | -0.51 (inactive) | -3.5e-05 (inactive) | 0.005 (inactive) | inactive | 11.1% (inactive) |
| COC(=O)c1ccc(-c2sc3nc(N4CCOCC4)c4c(c3c2N)CC(C)(C)OC4)o1 | 595 | -19.5% (inactive) | -62.4% (inactive) | 153% | -1.25 | 1.71 | 2.19 | -0.624% (inactive) | -0.16 (inactive) | -2.4e-05 (inactive) | 0.00678 (inactive) | inactive | -4.84% (inactive) |
| Cc1ccccc1C(=O)c1ccc2c(c1)n(C)c(=O)n2C | 547 | -22.1% (inactive) | -296% (inactive) | 200% | 1.43 | -1.34 | 1.32 | 5.65% (inactive) | -0.512 (inactive) | -5.8e-05 (inactive) | 0.00384 (inactive) | inactive | 0.416% (inactive) |
| c1ccc(OCc2nn3c(-c4ccco4)nnc3s2)cc1 | 654 | 3.2% (inactive) | -139% (inactive) | 156% | 2.72 | -1.05 | -0.302 | 11.9% (inactive) | -0.417 (inactive) | -0.000108 (inactive) | 0.00597 (inactive) | inactive | 7.84% (inactive) |
| Cc1cc(OCCN2CCCCC2)nc2ccccc12 | 482 | 6.3% (inactive) | -39.5% (inactive) | 95% | 1.18 | -0.61 | -0.992 | 26.3% (inactive) | -0.332 (inactive) | 1.4e-05 (inactive) | 0.0054 (inactive) | inactive | 39.2% (inactive) |
| Cc1c([C@H]2[C@@H](CC#N)C2(C)C)c2ccccc2n1C | 637 | -3.8% (inactive) | -51.3% (inactive) | 153% | -0.588 | 0.872 | 0.83 | -6.48% (inactive) | -0.536 (inactive) | -9.2e-05 (inactive) | 0.00537 (inactive) | inactive | 11.5% (inactive) |
